Results collected from several papers.

| SMILES | target or system | assay | test system | conditions | measurement | result |
| --- | --- | --- | --- | --- | --- | --- |
| CCOP(=O)(OCC)[C@@H]1C[C@@H](n2cc(-c3ccccc3)nn2)ON1C (racemic) | human T-lymphocyte | cell growth or viability |  | 72 h | CC50 | > 250 µM |
| O=C(c1ccc(Oc2ccccc2)cc1Cl)c1c[nH]c2ncnc(N[C@@H]3CC[C@@H](CO)OC3)c12 |  |  | cynomolgus monkey, plasma | oral, 10 mg/kg, single dose | AUC(0-t) | 82700 ng·h/mL |
| CCOP(=O)(OCC)[C@@H]1C[C@@H](n2cc(-c3ccccc3F)nn2)ON1C | human T-lymphocyte | cell growth or viability |  | 72 h | CC50 | > 250 µM |
| COc1ccc2c(c1)c1c(n2CO)CN2CCc3cc(OCc4ccccc4)c(OC)cc3C2C1 (stereo not shown) | HepG2 | cell growth or viability |  | 5 µM, 24 h | viability | 100% |
| c1ccc(-c2nc(N3CCC(c4ccccn4)C3)c3ccccc3n2)nc1 (stereo not shown) |  |  | female BALB/c mouse, plasma | oral, 12.5 mg/kg | MRT(0-inf) | 5.9 h |
| COc1cc(OC)c2nccc(N3CCc4c(cc(Cn5ccnc5)cc4-c4cn(C)nc4C(F)(F)F)C3=O)c2c1 |  |  | male CD-1 mouse, plasma | intravenous, 3 mg/kg | MRT(0-inf) | 0.5 h |
| CCCCCCn1c(-c2cccc(Cl)c2)n[nH]c1=S | HepG2 | cell growth or viability, resazurin |  | 10 µM, 24 h | viability | 103% |
| CN(C(=O)n1cnc(-c2ccc[n+]([O-])c2)c1)C1CCCCC1 |  |  | male cynomolgus monkey, plasma | oral, 0.3 mg/kg | AUC(0-t) | 452 ng·h/mL |
| COc1ccc2nccc(N3CCc4c(cc(Cn5ccnc5)cc4-c4cn(C)nc4C(F)(F)F)C3=O)c2c1 |  |  | male CD-1 mouse, plasma | oral, 10 mg/kg | MRT(0-inf) | 1.4 h |
| COc1ccc(CCN2CCC(Nc3nc4ccccc4n3Cc3ccc(F)cc3)CC2)cc1 | HepG2 | cell growth or viability, resazurin |  | 100 µM, 24 h | viability | 2% |
| COc1ccc2c(c1)c1c(n2CO)CN2CCc3cc(OC)c(OCC(F)(F)F)cc3C2C1 (stereo not shown) | HepG2 | cell growth or viability |  | 20 µM, 24 h | viability | 74.7% |
| Nc1cc(CNC(=O)c2cc3[nH]ccc3cc2Cl)cc(C(F)(F)F)c1 | HEK-293T | cell growth or viability |  | 100 µM, 24 h | viability | < 50% |
| CCN(CC)C(=O)[C@@]1(c2ccccc2)C[C@H]1CN |  |  | male cynomolgus monkey, plasma | oral, 30 mg/kg | AUC(0-t) | 40000 ng·h/mL |
